Results from PubChem BioAssay.
Records with an inconclusive call do not appear.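 The calls were made as follows, unless noted: active = viability at or below 27.92% in each of two runs, the all-compound median minus 4 SD; inconclusive = no clear call, values can overlap the other calls; inactive = the rest.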

Tests used:
[1] = OD615 S. cerevisiae growth inhibition, permissive medium, pilot counter-assay, permissive growth control for S. cerevisiae lifespan shortening project (AID 705;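 active = growth inhibition above 25% in both replicates, a cutoff set 3 SD above the mean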); settings: OD615, 24 h, at 10 µM, active compounds read high
Procedure, shortened: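 System: Engineered DeaD yeast | Buffer or medium: SC raffinose/galactose permissive medium | Doses: 10 µM single dose, 0.25% DMSO | Times: 24 h exposure, 30 °C | Measured by: OD615 turbidity read | Read-out: Yeast growth inhibition indicated by reduced 24 h OD615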

[2] = Restrictive medium S. cerevisiae growth inhibition, OD615, pilot screen of yeast lifespan reduction project, restrictive growth control (AID 706;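 active = growth inhibition above a set limit, 3 SD over mean compound inhibition, in both replicates, cut at about 43% in these data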;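 also: modified DeaD lifespan yeast strain shifted to restrictive glucose medium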); settings: OD615, 48 h, at 10 µM, active compounds read high
Procedure, shortened: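 Assay system: engineered S. cerevisiae DeaD strain; Buffer or medium: CSMM-D glucose medium; Dosing: 10 µM compound, 0.25% DMSO; Times: cell pre-growth 4 h, compound exposure 48 h, 30 °C; Detection: absorbance (optical density) measured at 615 nm.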

[3] = viability gain of MRP-1-high H69AR cells under doxorubicin, pilot screen, MRP-1 activator project, CellTiter-Glo, duplicate (AID 807;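 active = viability increase at or above a cutoff of the median across tested compounds plus 3 SD, cut at about 8.5% in these data, passing the limit was not always enough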;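 also: compound pretreatment 18-22 h then 72 h combined with doxorubicin; 0% = doxorubicin alone and 100% = vehicle without doxorubicin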); settings: H69AR viability with doxorubicin, CellTiter-Glo luminescence; at 10 µM; active compounds read high
[4] = growth suppression of beta-catenin knockout HCT116, pilot screen, human colon tumor cells (AID 823;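 active = cell viability at or below a set limit in both duplicate runs, the limit being the all-compound median minus 4 SD, cut at about 23% in these data, passing the limit was not always enough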;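 also: 0% = wells killed by 20 µM Hyamine and 100% = untreated DMSO cell wells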); settings: CellTiter-Glo, 60 h, at 10 µM, active compounds read low
[5] = growth suppression of PTEN-deleted HCT116, pilot screen, cell-based, HCT116 clonal line, CellTiter-Glo (AID 824); settings: 60 h, at 10 µM, active compounds read low;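 also: 0% = 20 µM Hyamine control and 100% = vehicle cell control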
[6] = inhibitors of the yeast RAM network, pilot screen, dse1pr::URA3 reporter, 5-FOA selection (AID 869;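 active = inhibition over a set limit, the all-compound mean plus 3 SD, in both replicate runs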;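 also: 0% = DMSO wells with no growth and 100% = 10 µM 1-NA-PP1 with full growth; RAM network block rescues cells from 5-FOA so hits raise OD615 growth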); settings: S. cerevisiae dse1pr::URA3 5-FOA growth, OD615, 2 d; at 10 µM; active compounds read high; strain carries analog-sensitive mutant Cbk1 kinase
[7] = RAM signaling pathway blockade in yeast – S. cerevisiae, Pdr1DBD-CYC8 efflux-inhibited sensitized strain, primary screen (AID 1298;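 active = RAM network inhibition above 8.4% in each of two replicates, 3 SD over the compound average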;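 also: 0% = DMSO untreated cells without growth and 100% = 10 µM 1-NA-PP1 full growth; higher means more yeast growth rescued from 5-FOA killing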); settings: S. cerevisiae cbk1-as DSE1-URA3 strain, 5-FOA growth OD615, 2 d; at 50 µM; active compounds read high

COc1ccc(CNC(=O)c2onc(C)c2Cl)cc1
inactive: growth inhibition [1] -14.2% | growth inhibition [2] -17.2% | viability increase [3] -1.96% | viability [4] 96% | viability [5] 93.7% | inhibition [6] 2.31% | RAM network inhibition [7] 4.91%

Cc1cccc(-c2nc(CS(=O)CC(=O)NCC3CCCO3)c(C)o2)c1 (stereo unspecified)
inactive: growth inhibition [1] 4.35% | growth inhibition [2] 17.3% | viability increase [3] -2.27% | viability [4] 105% | viability [5] 96.3% | inhibition [6] 0.725% | RAM network inhibition [7] 2.14%

C=CCn1c(SCCC#N)nnc1-c1ccncc1
inactive: growth inhibition [1] -5.01% | growth inhibition [2] -18.7% | viability increase [3] -3.07% | viability [4] 100% | viability [5] 93.4% | inhibition [6] 1.88% | RAM network inhibition [7] -0.94%

CC(Oc1ccccc1)C(=O)OCC(=O)NC(=O)NCc1ccco1 (stereo unspecified)
inactive: growth inhibition [1] -5% | growth inhibition [2] -0.75% | viability increase [3] -1.78% | viability [4] 97.9% | viability [5] 97.2% | inhibition [6] 3.58% | RAM network inhibition [7] 2.68%

COc1ccc(C(=O)OCCN2C(=O)c3ccccc3C2=O)cc1
inactive: growth inhibition [1] -3.96% | growth inhibition [2] -5.23% | viability increase [3] -0.3% | viability [4] 100% | viability [5] 93.7% | inhibition [6] 0.645% | RAM network inhibition [7] 7.05%

COC(=O)c1c(-c2ccc(C)cc2)csc1N
inactive: growth inhibition [1] 1.67% | growth inhibition [2] 0.135% | viability increase [3] -3.98% | viability [4] 75.8% | viability [5] 87.8% | inhibition [6] -0.61% | RAM network inhibition [7] -1.79%

O=C(CCc1nc2ccccc2[nH]1)N1CCc2ccccc2C1
inactive: growth inhibition [1] -11.6% | growth inhibition [2] -12.5% | viability increase [3] -1.86% | viability [4] 104% | viability [5] 94.8% | inhibition [6] 0.94% | RAM network inhibition [7] 1.76%

CCOc1ccccc1N(CC(=O)Nc1ccccc1C(=O)O)S(C)(=O)=O
inactive: growth inhibition [1] -15.5% | growth inhibition [2] -9.54% | viability increase [3] 0.9% | viability [4] 97.5% | viability [5] 85.1% | inhibition [6] 0.11% | RAM network inhibition [7] 5.86%

COC(=O)c1ccc2[nH]c(C)cc(=O)c2c1
inactive: growth inhibition [1] -15.1% | growth inhibition [2] -24.1% | viability increase [3] -0.51% | viability [4] 99.8% | viability [5] 90.9% | inhibition [6] 1.61% | RAM network inhibition [7] 4.64%

[O-]/[N+](=C/c1cccnc1)c1ccc(Br)cc1
inactive: growth inhibition [1] -11.4% | growth inhibition [2] -4.11% | viability increase [3] -4.72% | viability [4] 93.8% | viability [5] 94% | inhibition [6] 2.69% | RAM network inhibition [7] 8.64%

CCOc1ccc(NC(=O)c2ccc(S(=O)(=O)N(C)C)cc2)cc1
inactive: growth inhibition [1] -12.8% | growth inhibition [2] -7.66% | viability increase [3] 0.26% | viability [4] 102% | viability [5] 92.4% | inhibition [6] 1.32% | RAM network inhibition [7] 1.71%

COC(=O)c1cc(-c2ccc3c(c2)OCO3)nc2ccccc12
inactive: growth inhibition [1] -14.1% | growth inhibition [2] -4.56% | viability increase [3] -0.1% | viability [4] 73.6% | viability [5] 76.3% | inhibition [6] 3.49% | RAM network inhibition [7] 8.14%

Cc1cccc(CCNC(=O)c2nnc(Cc3ccc(Cl)cc3)o2)c1
inactive: growth inhibition [1] -3.04% | growth inhibition [2] 1.66% | viability increase [3] 0.18% | viability [4] 102% | viability [5] 95.5% | inhibition [6] 1.27% | RAM network inhibition [7] 6.94%

CCOC(=O)NCc1ccc2[nH]c(C)cc2c1
inactive: growth inhibition [1] -16.1% | growth inhibition [2] -9.38% | viability increase [3] -1.52% | viability [4] 94.5% | viability [5] 97.1% | inhibition [6] -0.465% | RAM network inhibition [7] 4.71%

CC(C)(C)NC(=O)C1CCCN(S(=O)(=O)c2cccc3cccnc23)C1 (stereo unspecified)
inactive: growth inhibition [1] -5.03% | growth inhibition [2] 3.88% | viability increase [3] -2.62% | viability [4] 103% | viability [5] 96.1% | inhibition [6] 1.6% | RAM network inhibition [7] 0.52%

Cc1cc(/C=N/n2cnnc2)c(C)n1-c1cc(Cl)ccc1Cl
inactive: growth inhibition [1] 3.15% | growth inhibition [2] 18.3% | viability increase [3] -3.01% | viability [4] 51.9% | viability [5] 69.7% | inhibition [6] 1.85% | RAM network inhibition [7] 1.38%

COc1ccc(N2CC(C(=O)Nc3ccc(S(=O)(=O)Nc4nc(C)cc(C)n4)cc3)CC2=O)cc1 (stereo unspecified)
inactive: growth inhibition [1] -8.26% | growth inhibition [2] -7.87% | viability increase [3] -1.39% | viability [4] 100% | viability [5] 91.4% | inhibition [6] 1% | RAM network inhibition [7] 2.5%

CCNC(=O)Cc1ccc(NS(=O)(=O)c2ccc(F)cc2)cc1
inactive: growth inhibition [1] -7.1% | growth inhibition [2] 13.8% | viability increase [3] -2.21% | viability [4] 100% | viability [5] 94.6% | inhibition [6] 0.34% | RAM network inhibition [7] 2.36%
